Results collected from several papers.
Compare with care: the assays were run in different laboratories.
Target: Aurora kinase B (AURKB, Homo sapiens, UniProt Q96GD4)

| SMILES | read-out | technique | tested at | remaining binding |
| --- | --- | --- | --- | --- |
| O=C1CCc2cc(Nc3cc(OC4CCOCC4)c([N+](=O)[O-])cc3Cl)ccc2N1 | cell-free assay | competition with immobilised ligand | 1 µM | 86% |
| FC(F)(F)Oc1cccc(-c2cnc3ccc(-c4ccncc4)nn23)c1 | cell-free assay | competition with immobilised ligand | 5 µM | 73% |
| C[C@@H]1CN(c2ccc3ncc(-c4ccc5[nH]nc(C6CC6)c5c4)n3n2)C[C@H](C)O1 | binding | competition with immobilised ligand | 0.5 µM | 82% |
| COc1ccnn2ncc(-c3ccnc(N(C)C)n3)c12 | binding |  | 1 µM | 100% |
| CCN1CCN(Cc2ccc(C(=O)Nc3ccc(C)c(Oc4ccc5c(c4)CC(=O)N5)c3)cc2C(F)(F)F)CC1 | binding | competition with immobilised ligand | 1 µM | 100% |
| CN(C)c1ncc(F)c(-c2cnn3ncccc23)n1 | binding |  | 1 µM | 77% |
| O=C(NCc1ncc(C(F)(F)F)cc1Cl)c1ccc2c(c1)C1(CCS(=O)(=O)CC1)[C@@H](C1CC1)N2S(=O)(=O)c1ccc(F)cc1 | cell-free assay | competition with immobilised ligand | 1 µM | 66% |
| N[C@@H]1CCN(c2nccc(-c3cnn4ncccc34)n2)C1 | binding |  | 1 µM | 99% |
| CC1=C(C#N)[C@@H](c2ccc3[nH]nc(C)c3c2)C(C#N)=C(c2ccc(Cl)cc2)N1 | cell-free assay | competition with immobilised ligand | 1 µM | 82.9% |
| CC(C)(C)c1ccc(-c2nc(CBr)nn2-c2cccc(O)c2)cc1 | cell-free assay | competition with immobilised ligand | 10 µM | 69% |
| O=C(Nc1c[nH]nc1C(=O)NC1CCNCC1)c1cc(F)cc(F)c1 | binding | competition with immobilised ligand | 1 µM | 78% |
| O=C(c1ccc(Nc2ncc(Cl)c(-c3cc4ccccc4s3)n2)cc1)N1CCC(N2CCCC2)CC1 | binding | competition with immobilised ligand | 1 µM | 17% |
| C[C@@H]1CN(c2cc(-c3n[nH]c4ccc(OC5(C)CC5)cc34)ncn2)C[C@H](C)O1 | cell-free assay | competition with immobilised ligand | 0.1 µM | 73% |
| Nc1ncc2c(n1)-c1c([nH]c3ccc(C#CC4CC4)cc13)CCCC2 | binding | competition with immobilised ligand | 1 µM | 43% |
| Cc1cnc(Nc2ccc(C(=O)N3CCC(N4CCCC4)CC3)cc2)nc1-c1cc2ccccc2s1 | binding | competition with immobilised ligand | 1 µM | 6.8% |
| CN([C@@H]1CCc2c(CC(=O)O)c3cc(S(C)(=O)=O)ccc3n2C1)S(=O)(=O)c1ccc(F)cc1 | cell-free assay | competition with immobilised ligand | 1 µM | 83% |
| C[C@H]1CCN(c2nccc(-c3cnn4ncccc34)n2)C1 | binding |  | 1 µM | 70% |
| COc1cc(C(=O)N2CCC(N3CCN(C)CC3)CC2)ccc1Nc1ncc2c(n1)N(C)c1ccccc1C(=O)N2C | binding | competition with immobilised ligand | 10 µM | 38% |
| CCC(=O)N[C@H]1CC[C@@H](C(=O)N(C)c2ccc(-c3nc4ccccc4o3)cc2)C1 | cell-free assay | competition with immobilised ligand | 1 µM | 83% |
| O=C(c1ccc(Nc2ncc(Cl)c(-c3ccc(Cl)s3)n2)cc1)N1CCC(N2CCCC2)CC1 | binding | competition with immobilised ligand | 1 µM | 8.3% |
| Cc1c(C(=O)O)cc(-c2ccc(C3CCNCC3)cc2)c2ccc(-c3ccc(C(F)(F)F)cc3)cc12 | cell-free assay | competition with immobilised ligand | 1 µM | 100% |
| COc1cnc(Nc2cccc(S(N)(=O)=O)c2)nc1N1CCN(c2ccccc2)CC1 | binding | competition with immobilised ligand | 1 µM | 89% |
